In ChEMBL document CHEMBL3098010, “Synthesis and biological evaluation of 3-hydroxymethyl-5-(1H-1,2,3-triazol) isoxazolidines” (Bioorg Med Chem, 2013) one finds IC50 and Activity data, which are given here for 13 compounds.

Active and inactive are the calls of the source. The calls are words filed in the database; no cut-off is given here.

For test [1], the system named is FTC-133. The test can be described thus: Cytotoxicity against human FTC-133 cells after 24 hrs by MTT assay. The test is classed as functional, cell-based. The following applies: FTC-133, 24 h. Summed up:
(§1)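 FTC-133 (DMEM, 2 mM GlutaMAX, 10% FBS) and 8305C (MEM, 2 mM GlutaMAX, 10% FBS, 1% non-essential amino acids) cells are exposed to compound at 0.5–20 µM for 24 h at 37 °C, 5% CO2. MTT is added (20 µL of 0.5% in PBS, pH 7.4) for 1 h, then dissolved in DMSO and read at 570 nm. IC50 is taken graphically from dose–effect curves. Mean of four independent experiments in triplicate.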

Test [2] deals with 8305C. Nature of the test: Induction of apoptosis in human 8305C cells assessed as caspase-3 positive cells at 5 uM after 24 hrs by immunohistochemical analysis. The class given is functional, cell-based. The procedure, abridged: (§2)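 Cells on chamber slides are treated 24 h with 5 µM compound, then fixed in 4% paraformaldehyde for 20 min. Unspecific sites are blocked with 1% NGS for 1 h, then cells are incubated overnight at 37 °C with mouse anti-caspase-3 (1:200) and a TRITC anti-mouse secondary. Caspase-3-positive cells are counted by fluorescence microscopy in four fields per coverslip across four experiments.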

Test [3] relates to FTC-133. The test can be described thus: Induction of apoptosis in human FTC-133 cells assessed as caspase-3 positive cells at 5 uM after 24 hrs by immunohistochemical analysis. The class given is functional, cell-based. Summed up: as §2
In test [4] the test system is 8305C. Nature of the test: Cytotoxicity against human 8305C cells after 24 hrs by MTT assay. The test is classed as functional, cell-based. The procedure, abridged: as §1
(In general: Formazan colour is commonly taken as a measure of viable cells.)

Test [5] deals with FTC-133. The test can be described thus: Induction of apoptosis in human FTC-133 cells assessed as DNA fragmentation at 5 uM after 24 hrs by TUNEL assay (reference value: 3 +/- 1%). The test is classed as functional.
Test [6] deals with 8305C. Nature of the test: Induction of apoptosis in human 8305C cells assessed as DNA fragmentation at 5 uM after 24 hrs by TUNEL assay (reference value: 2 +/- 1%). The class given is functional.

In the case of `CN1O[C@@H](n2cc(-c3ccc(F)cc3)nn2)C[C@@H]1CO`, the IC50 – broadly, the concentration that gives 50% inhibition – in test [1] worked out at 6.07 µM; in test [4] it was 6.76 µM. The result in test [2] and in test [3] was Active.

Consider `COc1ccc(-c2cn([C@@H]3C[C@H](CO)N(C)O3)nn2)cc1` (relative stereo), for which the figures for the IC50 in test [1] and in test [4] were 6.48 µM and 7.18 µM, respectively. The outcome in test [2] and in test [3] was Active.

Take `CN1O[C@@H](n2cc(-c3ccccc3)nn2)C[C@@H]1CO` (relative stereo): the IC50 in test [1] came to 6.03 µM; in test [4], 7.14 µM. Besides, the result in test [2] and in test [3] was Active.

With `CN1O[C@H](n2cc(-c3ccccc3)nn2)C[C@@H]1CO` (relative stereo), the IC50 was 6.33 µM in test [1] and 8.76 µM in test [4]. Besides, the result in test [2] and in test [3] was Active.

For `CN1O[C@@H](n2ccnn2)C[C@@H]1CO` (relative stereo), the 50% inhibitory concentration (IC50) in test [1] was determined as 6.53 µM; in test [4] it was 7.96 µM. The outcome in test [2] and in test [3] was Active.

Consider `CN1O[C@H](n2ccnn2)C[C@@H]1CO` (relative stereo), for which the IC50 was determined as 6.3 µM in test [1] and 8.13 µM in test [4]. The result in test [2] and in test [3] was Active.

Take `CCCc1cn([C@H]2C[C@H](CO)N(C)O2)nn1` (relative stereo): the IC50 in test [1] was found to be 3.87 µM; in test [4] it was 5.82 µM. Besides, the Activity in test [5] was found to be 95%; in test [6] it was 90%. Further, the result in test [2] and in test [3] was Active.

Consider `CCCc1cn([C@@H]2C[C@H](CO)N(C)O2)nn1` (relative stereo), for which the IC50 in test [1] came to 4.71 µM; in test [4], 6.87 µM. Moreover, the result in test [2] and in test [3] was Active.

Turning to `COc1ccc(-c2cn([C@H]3C[C@H](CO)N(C)O3)nn2)cc1` (relative stereo), the values for the 50% inhibitory concentration (IC50) in test [1] and in test [4] were 7 µM and 8.01 µM, respectively. Besides, the result in test [2] and in test [3] was Active.

Consider `CCCCCc1ccc(-c2cn([C@H]3C[C@H](CO)N(C)O3)nn2)cc1` (relative stereo), for which the half-inhibitory concentration (IC50) in test [1] is 3.95 µM; in test [4], 5.96 µM. Besides, the result in test [2] and in test [3] was Active.

As for `CCCCCc1ccc(-c2cn([C@@H]3C[C@H](CO)N(C)O3)nn2)cc1` (relative stereo), the 50% inhibitory concentration (IC50) was determined as 4.49 µM in test [1] and 6.24 µM in test [4]. For the same compound, the result in test [2] and in test [3] was Active.

Consider `CN1O[C@H](n2cc(-c3ccc(F)cc3)nn2)C[C@@H]1CO` (relative stereo), for which the IC50 in test [1] stood at 5.85 µM; in test [4], 6.85 µM. The result in test [2] and in test [3] was Active.

With `Nc1ccn([C@@H]2O[C@H](CO)[C@@H](O)C2(F)F)c(=O)n1` [GEMCITABINE], the IC50 turned out to be 3.36 µM in test [1] and 4.53 µM in test [4]. The outcome in test [2] and in test [3] was Active.
